For assay [1], the target named is T1, Protein-tyrosine kinase 2-beta (Mus musculus, UniProt Q9QVP9). The assay can be described thus: (§1) Inhibition of mouse Pyk2 in […] cells assessed as increase in alkaline phosphatase level. It is filed as cell-based. An outline of the steps:
(§2)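 MC3T3 osteoblast cells were grown with increasing inhibitor concentrations for up to 3 weeks. Alkaline phosphatase, osteocalcin and calcium were measured as osteogenic markers after three weeks in culture, and ALP was also measured at additional time points. EC50 values came from the dose-response. Culture and dosing conditions followed an earlier report.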

Assay [2] addresses Protein-tyrosine kinase 2-beta (Mus musculus) (UniProt Q9QVP9). The assay is described as §1. It is filed as cell-based. The essentials: as §2
The target in assay [3] is T1, Protein-tyrosine kinase 2-beta. The assay can be described thus: (§3) Inhibition of mouse Pyk2 in […] cells assessed as increase in osteocalcin level. It is filed as cell-based. An outline of the steps: as §2
Assay [4] has as its target Protein-tyrosine kinase 2-beta (Mus musculus) (UniProt Q9QVP9). The assay is described as §3. It is filed as cell-based. The essentials: as §2
The target in another assay is Focal adhesion kinase 1 (Homo sapiens, UniProt Q05397). The experiment in a line: Inhibition of human FAK by HTRF assay.
Chain of Focal adhesion kinase 1 (Q05397 whole entry): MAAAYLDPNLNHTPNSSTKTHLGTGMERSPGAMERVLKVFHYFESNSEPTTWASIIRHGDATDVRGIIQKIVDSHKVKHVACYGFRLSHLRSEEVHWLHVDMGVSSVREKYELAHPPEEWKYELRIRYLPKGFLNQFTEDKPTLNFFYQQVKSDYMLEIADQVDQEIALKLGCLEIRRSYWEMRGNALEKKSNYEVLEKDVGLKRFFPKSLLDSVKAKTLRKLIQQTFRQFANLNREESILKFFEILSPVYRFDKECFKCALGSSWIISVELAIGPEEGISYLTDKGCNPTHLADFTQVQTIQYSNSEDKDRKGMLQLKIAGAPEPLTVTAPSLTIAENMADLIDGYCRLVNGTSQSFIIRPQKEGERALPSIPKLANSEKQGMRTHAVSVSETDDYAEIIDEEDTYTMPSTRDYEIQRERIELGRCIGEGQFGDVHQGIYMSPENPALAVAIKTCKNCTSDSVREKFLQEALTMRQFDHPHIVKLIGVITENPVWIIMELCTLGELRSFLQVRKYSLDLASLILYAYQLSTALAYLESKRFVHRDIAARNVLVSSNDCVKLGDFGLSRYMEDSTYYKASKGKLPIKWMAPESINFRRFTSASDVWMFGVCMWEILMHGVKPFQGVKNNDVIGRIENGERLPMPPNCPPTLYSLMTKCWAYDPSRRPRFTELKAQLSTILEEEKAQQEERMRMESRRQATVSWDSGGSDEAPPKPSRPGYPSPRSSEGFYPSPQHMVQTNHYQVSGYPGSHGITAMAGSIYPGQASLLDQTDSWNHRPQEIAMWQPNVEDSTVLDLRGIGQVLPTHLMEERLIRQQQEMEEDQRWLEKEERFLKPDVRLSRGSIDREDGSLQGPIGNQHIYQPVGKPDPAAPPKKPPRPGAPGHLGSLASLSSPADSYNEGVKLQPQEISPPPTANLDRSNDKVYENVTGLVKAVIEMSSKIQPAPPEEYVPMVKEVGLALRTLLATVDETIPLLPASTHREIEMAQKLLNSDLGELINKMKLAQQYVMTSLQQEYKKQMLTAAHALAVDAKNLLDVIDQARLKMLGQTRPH
Assay [5] has as its target Protein-tyrosine kinase 2-beta (Mus musculus) (UniProt Q9QVP9). The experiment in a line: Inhibition of mouse Pyk2 in […] cells assessed as increase in calcium level. It is filed as cell-based. The essentials: as §2
Assay [6] concerns the target Interferon-induced, double-stranded RNA-activated protein kinase (Homo sapiens, UniProt P19525). The assay can be described thus: Inhibition of PKR.
For assay [7], the target named is T2, Tyrosine-protein kinase JAK3 (Homo sapiens, UniProt P52333).
T2 sequence (P52333 whole entry): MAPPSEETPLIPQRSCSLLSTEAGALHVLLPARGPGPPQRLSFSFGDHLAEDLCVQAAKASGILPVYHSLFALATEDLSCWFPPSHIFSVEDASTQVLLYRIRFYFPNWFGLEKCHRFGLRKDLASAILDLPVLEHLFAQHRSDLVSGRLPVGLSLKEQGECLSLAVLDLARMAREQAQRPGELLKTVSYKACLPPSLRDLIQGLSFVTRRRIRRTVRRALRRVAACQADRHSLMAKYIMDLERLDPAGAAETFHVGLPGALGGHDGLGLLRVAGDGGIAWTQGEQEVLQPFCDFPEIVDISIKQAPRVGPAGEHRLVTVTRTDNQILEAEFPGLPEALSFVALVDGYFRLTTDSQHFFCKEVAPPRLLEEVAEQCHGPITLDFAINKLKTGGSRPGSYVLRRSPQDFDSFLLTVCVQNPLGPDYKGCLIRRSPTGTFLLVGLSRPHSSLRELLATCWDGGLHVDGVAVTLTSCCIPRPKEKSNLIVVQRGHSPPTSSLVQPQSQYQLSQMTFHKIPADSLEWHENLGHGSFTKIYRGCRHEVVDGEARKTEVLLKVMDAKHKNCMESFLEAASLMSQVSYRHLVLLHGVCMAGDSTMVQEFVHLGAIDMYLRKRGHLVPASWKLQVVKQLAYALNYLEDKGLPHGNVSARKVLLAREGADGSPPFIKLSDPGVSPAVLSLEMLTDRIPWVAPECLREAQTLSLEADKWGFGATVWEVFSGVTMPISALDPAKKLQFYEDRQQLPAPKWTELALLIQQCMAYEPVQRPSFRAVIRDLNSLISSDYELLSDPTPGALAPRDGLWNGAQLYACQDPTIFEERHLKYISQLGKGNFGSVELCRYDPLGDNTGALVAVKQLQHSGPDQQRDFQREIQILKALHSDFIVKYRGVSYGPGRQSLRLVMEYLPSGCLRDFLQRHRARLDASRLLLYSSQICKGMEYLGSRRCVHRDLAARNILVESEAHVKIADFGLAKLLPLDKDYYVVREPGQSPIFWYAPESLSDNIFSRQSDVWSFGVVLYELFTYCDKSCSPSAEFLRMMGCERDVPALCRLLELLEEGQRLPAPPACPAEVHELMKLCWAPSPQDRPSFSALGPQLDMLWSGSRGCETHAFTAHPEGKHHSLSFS
The assay can be described thus: Inhibition of Jak3.

In assay [8] the target is T3, Eukaryotic translation initiation factor 2-alpha kinase 3 (Homo sapiens, UniProt Q9NZJ5).
T3 sequence (Q9NZJ5 whole entry): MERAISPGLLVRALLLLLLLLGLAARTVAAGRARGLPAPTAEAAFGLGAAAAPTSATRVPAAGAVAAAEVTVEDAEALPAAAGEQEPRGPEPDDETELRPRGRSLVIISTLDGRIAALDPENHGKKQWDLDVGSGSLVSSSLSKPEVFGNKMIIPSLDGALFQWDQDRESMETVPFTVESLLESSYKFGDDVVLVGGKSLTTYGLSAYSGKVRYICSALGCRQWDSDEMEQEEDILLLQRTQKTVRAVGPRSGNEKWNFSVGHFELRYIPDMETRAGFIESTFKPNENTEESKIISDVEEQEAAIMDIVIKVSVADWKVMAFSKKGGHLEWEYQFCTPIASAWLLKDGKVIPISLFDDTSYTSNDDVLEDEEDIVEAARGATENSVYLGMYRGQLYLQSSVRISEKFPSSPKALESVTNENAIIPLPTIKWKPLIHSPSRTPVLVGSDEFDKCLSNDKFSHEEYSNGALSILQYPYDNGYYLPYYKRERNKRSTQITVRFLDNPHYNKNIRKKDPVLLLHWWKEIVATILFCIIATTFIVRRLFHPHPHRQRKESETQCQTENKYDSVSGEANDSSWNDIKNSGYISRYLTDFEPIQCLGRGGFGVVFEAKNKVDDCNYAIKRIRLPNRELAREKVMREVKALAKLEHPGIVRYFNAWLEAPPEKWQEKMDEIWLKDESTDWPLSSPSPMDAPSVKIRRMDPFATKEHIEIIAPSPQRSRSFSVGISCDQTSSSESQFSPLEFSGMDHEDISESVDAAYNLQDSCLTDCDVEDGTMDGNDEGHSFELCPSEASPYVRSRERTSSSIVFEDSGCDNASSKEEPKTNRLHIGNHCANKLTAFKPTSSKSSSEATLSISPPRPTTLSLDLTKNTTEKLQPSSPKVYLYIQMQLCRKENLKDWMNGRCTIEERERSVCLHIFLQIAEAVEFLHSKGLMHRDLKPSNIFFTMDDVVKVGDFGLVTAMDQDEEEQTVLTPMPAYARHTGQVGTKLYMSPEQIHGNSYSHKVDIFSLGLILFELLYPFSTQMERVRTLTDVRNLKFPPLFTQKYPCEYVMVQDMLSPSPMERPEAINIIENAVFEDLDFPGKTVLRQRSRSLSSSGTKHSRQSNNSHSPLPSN
The assay can be described thus: Inhibition of PEK.

Assay [9] deals with Non-receptor tyrosine-protein kinase TYK2 (Homo sapiens, UniProt P29597). The experiment in a line: Inhibition of TYK2.
A short description of assay [10]: Inhibition of Aurora 2.
In assay [11] the target is Tyrosine-protein kinase JAK1 (Homo sapiens, UniProt P23458). The experiment in a line: Inhibition of Jak1.
Chain of Tyrosine-protein kinase JAK1 (P23458 whole entry): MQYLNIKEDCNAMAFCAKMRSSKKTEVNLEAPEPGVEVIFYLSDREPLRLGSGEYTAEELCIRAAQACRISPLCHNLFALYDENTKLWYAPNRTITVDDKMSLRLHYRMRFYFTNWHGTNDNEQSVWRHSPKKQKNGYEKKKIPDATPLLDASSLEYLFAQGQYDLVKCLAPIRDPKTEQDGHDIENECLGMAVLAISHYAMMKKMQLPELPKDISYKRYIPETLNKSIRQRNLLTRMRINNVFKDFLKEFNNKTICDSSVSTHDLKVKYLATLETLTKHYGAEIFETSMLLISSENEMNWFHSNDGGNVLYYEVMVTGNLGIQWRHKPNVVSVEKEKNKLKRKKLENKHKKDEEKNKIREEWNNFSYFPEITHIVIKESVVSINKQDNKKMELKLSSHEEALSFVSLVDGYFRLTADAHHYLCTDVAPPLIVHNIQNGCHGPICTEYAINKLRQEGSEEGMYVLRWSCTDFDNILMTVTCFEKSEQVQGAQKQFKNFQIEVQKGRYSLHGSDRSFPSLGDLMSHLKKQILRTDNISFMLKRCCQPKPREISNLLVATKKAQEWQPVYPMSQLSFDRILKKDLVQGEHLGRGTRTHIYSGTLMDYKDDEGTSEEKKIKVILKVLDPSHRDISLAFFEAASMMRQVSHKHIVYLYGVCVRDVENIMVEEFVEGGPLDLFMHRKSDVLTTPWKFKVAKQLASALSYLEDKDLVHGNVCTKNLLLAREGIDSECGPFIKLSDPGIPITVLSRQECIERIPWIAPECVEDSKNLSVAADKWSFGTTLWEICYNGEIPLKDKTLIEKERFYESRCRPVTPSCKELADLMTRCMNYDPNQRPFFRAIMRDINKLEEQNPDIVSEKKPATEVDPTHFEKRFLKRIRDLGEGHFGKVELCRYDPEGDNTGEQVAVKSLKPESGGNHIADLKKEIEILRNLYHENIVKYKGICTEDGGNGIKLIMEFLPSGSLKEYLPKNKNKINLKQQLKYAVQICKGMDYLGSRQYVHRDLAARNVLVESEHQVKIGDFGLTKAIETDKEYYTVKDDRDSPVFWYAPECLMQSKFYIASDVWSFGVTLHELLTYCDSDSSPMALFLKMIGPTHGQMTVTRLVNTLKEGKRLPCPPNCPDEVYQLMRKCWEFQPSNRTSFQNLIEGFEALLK
Assay [12] deals with T4, Protein-tyrosine kinase 2-beta (Homo sapiens, UniProt Q14289). The experiment in a line: Inhibition of human PyK2 Y402 autophosphorylation expressed in 293T cells by immunofluorescence assay. It counts as cell-based.
T4 sequence (Q14289 whole entry): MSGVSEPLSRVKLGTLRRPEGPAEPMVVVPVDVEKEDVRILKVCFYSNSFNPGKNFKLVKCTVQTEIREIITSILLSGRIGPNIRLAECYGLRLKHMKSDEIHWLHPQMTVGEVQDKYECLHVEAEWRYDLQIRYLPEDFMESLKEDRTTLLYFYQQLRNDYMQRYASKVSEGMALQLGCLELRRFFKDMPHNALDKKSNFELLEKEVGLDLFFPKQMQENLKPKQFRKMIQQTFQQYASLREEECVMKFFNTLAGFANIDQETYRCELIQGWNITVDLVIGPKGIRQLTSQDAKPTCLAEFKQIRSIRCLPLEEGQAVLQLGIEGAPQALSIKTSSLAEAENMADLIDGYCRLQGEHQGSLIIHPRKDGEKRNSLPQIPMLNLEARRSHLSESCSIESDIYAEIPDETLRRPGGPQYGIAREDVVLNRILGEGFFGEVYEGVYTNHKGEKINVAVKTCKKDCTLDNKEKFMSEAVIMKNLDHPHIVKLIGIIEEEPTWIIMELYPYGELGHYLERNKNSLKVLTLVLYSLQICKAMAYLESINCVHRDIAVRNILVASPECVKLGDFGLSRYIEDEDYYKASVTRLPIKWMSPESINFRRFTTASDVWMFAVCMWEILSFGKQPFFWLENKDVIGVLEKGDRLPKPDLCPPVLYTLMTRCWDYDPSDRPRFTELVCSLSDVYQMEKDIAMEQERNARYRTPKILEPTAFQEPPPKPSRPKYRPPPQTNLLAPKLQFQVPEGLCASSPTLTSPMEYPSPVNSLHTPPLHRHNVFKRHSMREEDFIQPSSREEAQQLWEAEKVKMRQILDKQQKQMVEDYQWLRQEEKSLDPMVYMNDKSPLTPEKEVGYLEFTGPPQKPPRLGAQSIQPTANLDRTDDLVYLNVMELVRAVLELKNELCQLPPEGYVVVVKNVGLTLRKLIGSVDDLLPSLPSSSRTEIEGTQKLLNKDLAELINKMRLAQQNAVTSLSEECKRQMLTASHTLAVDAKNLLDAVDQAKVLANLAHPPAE
Assay [13] addresses T4, Protein-tyrosine kinase 2-beta. The experiment in a line: Inhibition of human Pyk2 by HTRF assay.
Assay [14] concerns the target Tyrosine-protein kinase JAK2 (Homo sapiens, UniProt O60674). The assay can be described thus: Inhibition of Jak2.

The structures appear in SMILES notation.

T1 sequence (Q9QVP9 whole entry): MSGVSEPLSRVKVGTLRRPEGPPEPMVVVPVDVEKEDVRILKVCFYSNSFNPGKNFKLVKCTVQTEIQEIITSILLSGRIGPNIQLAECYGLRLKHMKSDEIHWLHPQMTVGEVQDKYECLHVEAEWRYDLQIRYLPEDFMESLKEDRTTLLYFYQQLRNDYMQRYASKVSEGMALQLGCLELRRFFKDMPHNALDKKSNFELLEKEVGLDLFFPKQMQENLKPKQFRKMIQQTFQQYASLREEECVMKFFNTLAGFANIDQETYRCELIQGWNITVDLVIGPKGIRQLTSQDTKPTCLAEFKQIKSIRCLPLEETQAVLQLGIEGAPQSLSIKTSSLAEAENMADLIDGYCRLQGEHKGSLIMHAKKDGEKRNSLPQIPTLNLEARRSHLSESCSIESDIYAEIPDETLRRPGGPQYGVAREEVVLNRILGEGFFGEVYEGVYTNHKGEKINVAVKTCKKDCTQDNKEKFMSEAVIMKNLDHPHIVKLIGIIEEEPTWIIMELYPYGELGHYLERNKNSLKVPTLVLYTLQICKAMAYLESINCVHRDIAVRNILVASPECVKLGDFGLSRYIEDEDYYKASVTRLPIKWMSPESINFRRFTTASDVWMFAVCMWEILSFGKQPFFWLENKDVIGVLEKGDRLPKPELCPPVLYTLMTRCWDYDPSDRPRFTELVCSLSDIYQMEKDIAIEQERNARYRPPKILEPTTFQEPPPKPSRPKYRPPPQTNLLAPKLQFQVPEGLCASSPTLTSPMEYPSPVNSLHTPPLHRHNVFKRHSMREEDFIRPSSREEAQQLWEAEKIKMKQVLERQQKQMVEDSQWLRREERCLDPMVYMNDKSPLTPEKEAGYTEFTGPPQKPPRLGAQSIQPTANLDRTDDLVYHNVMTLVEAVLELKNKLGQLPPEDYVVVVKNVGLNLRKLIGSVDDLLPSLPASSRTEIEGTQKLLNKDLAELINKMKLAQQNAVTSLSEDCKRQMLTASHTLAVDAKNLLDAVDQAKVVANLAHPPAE
Chain of Protein-tyrosine kinase 2-beta (Mus musculus) (Q9QVP9 whole entry, looked up): as the sequence (Q9QVP9 whole entry) above
Chain of Interferon-induced, double-stranded RNA-activated protein kinase (P19525 whole entry): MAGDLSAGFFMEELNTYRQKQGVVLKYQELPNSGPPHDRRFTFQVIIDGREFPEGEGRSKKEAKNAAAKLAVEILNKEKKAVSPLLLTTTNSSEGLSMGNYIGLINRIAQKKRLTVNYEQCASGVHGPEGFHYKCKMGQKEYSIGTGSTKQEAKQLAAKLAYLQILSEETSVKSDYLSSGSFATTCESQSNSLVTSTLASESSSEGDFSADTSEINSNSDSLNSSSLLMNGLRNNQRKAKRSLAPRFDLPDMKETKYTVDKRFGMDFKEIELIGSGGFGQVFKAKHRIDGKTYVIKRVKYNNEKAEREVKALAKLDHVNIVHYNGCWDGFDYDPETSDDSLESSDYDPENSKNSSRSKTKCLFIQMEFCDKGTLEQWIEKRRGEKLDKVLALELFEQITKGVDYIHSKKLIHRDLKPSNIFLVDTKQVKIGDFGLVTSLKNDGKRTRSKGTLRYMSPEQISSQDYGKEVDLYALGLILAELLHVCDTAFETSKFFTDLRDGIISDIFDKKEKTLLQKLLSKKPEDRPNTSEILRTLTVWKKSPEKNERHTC

As to `COc1cc2nccc(Oc3ccc(NC(=O)c4cc(-c5cccs5)cn(-c5ccccc5)c4=O)nc3)c2cc1OC`, the EC50 in assay [1] and in assay [3] was 10 nM each time. Also, the Activity result in assay [2], in assay [4] and in assay [5] was “Dose-dependent effect” each time. For the same compound, the 50% inhibitory concentration (IC50) against Focal adhesion kinase 1 is over 125000 nM.

Regarding `COCCNc1ccn(-c2ccccc2)c(=O)c1C(=O)Nc1ccc(Oc2ccnc3cc(OC)ccc23)cn1`, the half-inhibitory concentration (IC50) on Focal adhesion kinase 1 is over 125000 nM.

Regarding `COc1cc2nccc(Oc3ccc(NC(=O)c4c(N(C)C)ccn(-c5ccccc5)c4=O)nc3)c2cc1OC`, on Focal adhesion kinase 1, the IC50 is over 125000 nM.

Regarding `CNc1ccn(Cc2ccccc2)c(=O)c1C(=O)Nc1ccc(Oc2ccnc3cc(OC)c(OC)cc23)cn1`, on Focal adhesion kinase 1, the IC50 was over 125000 nM.

On Focal adhesion kinase 1, `COc1cc2nccc(Oc3ccc(NC(=O)c4c(N5CCN(C)CC5)ccn(-c5ccccc5)c4=O)nc3)c2cc1OC` had a half-inhibitory concentration (IC50) of over 125000 nM.

As to `COc1ccc2c(Oc3ccc(NC(=O)c4cc(-c5cccnc5)cn(-c5ccccc5)c4=O)nc3)ccnc2c1`, at Focal adhesion kinase 1, the IC50 was over 125000 nM.

Regarding `CNc1ccn(-c2ccccc2)c(=O)c1C(=O)Nc1ccc(Oc2ccnc3cc(OC)c(OC)cc23)cn1`, the IC50 in assay [6], in [7], in assay [8], in [9], in assay [10] and in assay [11] was over 1000 nM each time. Further, the IC50 in assay [12] was 110 nM; on Focal adhesion kinase 1 it was 17000 nM; in assay [13], 35 nM; in [14], over 1000 nM. Besides, the EC50 in [1] and in assay [3] was 10 nM in each case. Besides, the Activity entry in assay [2], in assay [4] and in [5] was “Dose-dependent effect” in each case.

The compound `COc1cc2nccc(Oc3ccc(NC(=O)c4cc(-c5cccnc5)cn(-c5ccccc5)c4=O)nc3)c2cc1OC` yielded an IC50 against Focal adhesion kinase 1 of over 125000 nM.

On to `COc1ccc2c(Oc3ccc(NC(=O)c4cc(-c5cnccn5)cn(-c5ccccc5)c4=O)nc3)ccnc2c1`, for which the IC50 against Focal adhesion kinase 1 is over 125000 nM.

(Values after ChEMBL document CHEMBL1155349, “Identification of small molecule inhibitors of proline-rich tyrosine kinase 2 (Pyk2) with osteogenic activity in osteoblast cells” (Bioorg Med Chem Lett, 2009).)
